Data on seven compounds can be found in ChEMBL document CHEMBL1124399, “Synthesis and structure-activity studies of some disubstituted phenylisoxazoles against human picornavirus” (J Med Chem, 1989).

Converted amounts (≈) assume the structure as drawn. “And” between values parts separate entries of the source, which are not always exact repeats. Equal entries are not always repeated.

The test system of experiment [1] is Enterovirus. The experiment can be described thus: (§1) In vitro anti-rhinovirus activity was measured as maximum testable levels - highest concentration of compound which causes no apparent effect on the cell monolayers. It is filed as functional.
The subject of experiment [2] is Enterovirus C. The experiment is described as follows: In vitro activity against coxsackie A- 4. Format: functional.
Experiment [3] deals with Enterovirus. The experiment is described as follows: Minimum inhibitory concentration against rhinovirus serotype 1A. Format: functional. The procedure, abridged: (§2)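 Rhinovirus minimum inhibitory concentration (MIC) determined in a plaque reduction assay in cell culture, testing each serotype separately.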
The test system of experiment [4] is Enterovirus C. The experiment can be described thus: In vitro activity against polioviurs-2 (Lansing). It is filed as functional.
Experiment [5] relates to Enterovirus. The experiment is described as follows: In vitro anti-rhinovirus activity was measured as mean MIC for five serotypes, HRV-1A, -2, -22, -41, and -50. Format: functional. Summed up:
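Mean of plaque-reduction-assay MICs across five rhinovirus serotypes (HRV-1A, -2, -22, -41, -50), chosen to represent a range of sensitivity to this compound class.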

Experiment [6] concerns Enterovirus. The experiment can be described thus: Minimum inhibitory concentration against rhinovirus serotype 21. Format: functional. Summed up: as §2
Experiment [7] has as its system Echovirus. The experiment can be described thus: In vitro activity against echovirus-30.
The subject of experiment [8] is Echovirus. The experiment can be described thus: In vitro activity against echovirus-9 (Barty). Format: functional.
The test system of experiment [9] is Echovirus. The experiment can be described thus: In vitro activity against echovirus-4. It is filed as functional.
The test system of experiment [10] is Echovirus. The experiment is described as follows: In vitro activity against echovirus-3. Format: functional.
Experiment [11] deals with Enterovirus. The experiment can be described thus: Minimum inhibitory concentration against rhinovirus serotype 1B. It is filed as functional. The procedure, abridged: as §2
Experiment [12] concerns Coxsackievirus. The experiment is described as follows: In vitro activity against coxsackie A-2. Format: functional.
For experiment [13], the system named is Coxsackievirus. The experiment is described as follows: In vitro activity against coxsackie A- 9. It is filed as functional.
In experiment [14] the test system is Enterovirus. The experiment is described as follows: Estimation by using phi 21 in combination with log P of compound 13 determined via RPHPLC-retention time procedure. It is filed as functional. The procedure, abridged: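 Values estimated by adding substituent π constants to the measured log P of a reference analogue. That reference log P came from reversed-phase HPLC retention times, with mobile phase at pH 7.4 and n = 3.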

In experiment [15] the test system is Enterovirus. The experiment is described as follows: Concentration required to inhibit 80 percent rhinovirus cell culture. It is filed as functional. The procedure, abridged: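 MIC80 is the concentration that inhibits 80% of the rhinovirus serotypes tested. It is derived from per-serotype MICs measured by plaque reduction assay.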
The test system of experiment [16] is Enterovirus. The experiment is described as follows: Minimum inhibitory concentration against rhinovirus serotype 50. It is filed as functional. Summed up:
as §2

Experiment [17] deals with Enterovirus. The experiment is described as follows: Minimum inhibitory concentration against rhinovirus serotype 15. Format: functional. Summed up:
as §2

In experiment [18] the test system is Echovirus. The experiment is described as follows: In vitro activity against echovirus-12.
The subject of experiment [19] is Echovirus. The experiment is described as follows: In vitr oactivity against echovirus-3. Format: functional.
For experiment [20], the system named is Coxsackievirus. The experiment is described as follows: In vitro activity against coxsackie B-2. It is filed as functional.
Experiment [21] concerns Coxsackievirus. The experiment is described as follows: In vitro activity against coxsackie A- 11. Format: functional.
Experiment [22] concerns Coxsackievirus. The experiment is described as follows: In vitro activity against coxsackie A- 21.
Experiment [23] has as its system Enterovirus. The experiment is described as follows: Minimum inhibitory concentration against rhinovirus serotype 86. It is filed as functional. The procedure, abridged:
as §2

The test system of experiment [24] is Coxsackievirus. The experiment is described as follows: In vitro activity against coxsackie A- 21. Format: functional.
The test system of experiment [25] is Enterovirus C. The experiment is described as follows: In vitro activity against polioviurs-1 (Mahoney). It is filed as functional.
Experiment [26] concerns Enterovirus. The experiment can be described thus: Minimum inhibitory concentration against rhinovirus serotype 30. Format: functional. Summed up:
as §2

The subject of experiment [27] is Echovirus. The experiment is described as follows: In vitro activity of the compound against echovirus-12.
For experiment [28], the system named is Enterovirus. The experiment can be described thus: Minimum inhibitory concentration against rhinovirus serotype 41. It is filed as functional. Summed up: as §2
Experiment [29] deals with Enterovirus. The experiment can be described thus: Minimum inhibitory concentration against rhinovirus serotype 67. It is filed as functional. As to conditions: Enterovirus; read-out: MIC. Summed up: as §2
For experiment [30], the system named is Enterovirus. Described as §1. It is filed as functional. This is another data set of the same source.
Experiment [31] has as its system Enterovirus. The experiment can be described thus: Minimum inhibitory concentration against rhinovirus serotype 14. Format: functional. Summed up: as §2
The subject of experiment [32] is Enterovirus. The experiment is described as follows: Minimum inhibitory concentration against rhinovirus serotype 6. As to conditions: Enterovirus; read-out: MIC. It is filed as functional. The procedure, abridged: as §2
The test system of experiment [33] is Enterovirus. The experiment is described as follows: Minimum inhibitory concentration against rhinovirus serotype 89. It is filed as functional. Summed up:
as §2

Experiment [34] deals with Enterovirus. The experiment can be described thus: Minimum inhibitory concentration against rhinovirus serotype 1B. Format: functional. Summed up: as §2

For `Cc1cc(CCCCCOc2c(Cl)cc(C3=NCCO3)cc2C(C)(C)C)on1`, in the experiment on Enterovirus [1] (Enterovirus, read-out: MIC), the MIC amounted to 12.4 µM (≈ 5.02 µg/mL).

In the case of `Cc1cc(CCCCCOc2c(Cl)cc(C3=NCCO3)cc2Cl)on1` [WIN-54954], the MIC against Enterovirus C [2] is 1.4 µM (≈ 0.537 µg/mL); with Enterovirus [3], 0.02 µM (≈ 0.00767 µg/mL); in the experiment with Enterovirus C [4], 0.55 µM (≈ 0.211 µg/mL); against Enterovirus [5] it was 0.7 µM (≈ 0.268 µg/mL); in the experiment with Enterovirus [6] (Enterovirus, read-out: MIC), 0.3 µM (≈ 0.115 µg/mL); against Echovirus [7], 0.08 µM (≈ 0.0307 µg/mL). The MIC turned out to be 2.6 µM (≈ 0.997 µg/mL) against Echovirus [8]; 0.39 µM (≈ 0.149 µg/mL) against Echovirus [9]; 0.18 µM (≈ 0.069 µg/mL) against Echovirus [10]; 0.2 µM (≈ 0.0767 µg/mL) with Enterovirus [11] (Enterovirus, read-out: MIC); 8.6 µM (≈ 3.3 µg/mL) against Coxsackievirus [12]; 13.2 µM (≈ 5.06 µg/mL) in the experiment with Coxsackievirus [13]. Further, the MIC is 0.7 µM with Enterovirus [14]; 2.6 µM (≈ 0.997 µg/mL) against Enterovirus [16]; 0.3 µM (≈ 0.115 µg/mL) in the experiment on Enterovirus [17] (Enterovirus, read-out: MIC); 16.2 µM (≈ 6.21 µg/mL) in the experiment with Echovirus [18]; 1.4 µM (≈ 0.537 µg/mL) with Echovirus [19]; 0.13 µM (≈ 0.0498 µg/mL) against Coxsackievirus [20]. Moreover, the MIC in the experiment on Coxsackievirus [21] stood at 4.8 µM (≈ 1.84 µg/mL); with Coxsackievirus [22], 0.008 µM (≈ 0.00307 µg/mL); against Enterovirus [23], 0.02 µM (≈ 0.00767 µg/mL); against Coxsackievirus [24] it was 0.21 µM (≈ 0.0805 µg/mL); against Enterovirus C [25], 0.65 µM (≈ 0.249 µg/mL); with Enterovirus [26] (Enterovirus, read-out: MIC) it was 0.09 µM (≈ 0.0345 µg/mL). The figures for the MIC against Echovirus [27], against Enterovirus [28] and in the experiment with Enterovirus [29] were 0.03 µM (≈ 0.0115 µg/mL), 0.9 µM (≈ 0.345 µg/mL) and 0.02 µM (≈ 0.00767 µg/mL), respectively. This compound gave an MIC80 in the experiment on Enterovirus [15] of 0.3 µM (≈ 0.115 µg/mL).

Take `Cc1cc(CCCCCOc2c(Br)cc(C3=NCCO3)cc2Br)on1`: the MIC against Enterovirus [3] is 0.1 µM (≈ 0.0472 µg/mL); in the experiment on Enterovirus [5], 0.63 µM (≈ 0.297 µg/mL); in the experiment with Enterovirus [6] (Enterovirus, read-out: MIC) it was 0.3 µM (≈ 0.142 µg/mL); against Enterovirus [17], 0.04 µM and 0.1 µM; in the experiment with Enterovirus [30], 0.6 µM (≈ 0.283 µg/mL); in the experiment with Enterovirus [26] it was 0.2 µM (≈ 0.0944 µg/mL). Further, the MIC in the experiment on Enterovirus [26] (Enterovirus, read-out: MIC) worked out at 0.4 µM (≈ 0.189 µg/mL); against Enterovirus [28], 2.1 µM (≈ 0.992 µg/mL). In the experiment with Enterovirus [15], this compound had an MIC80 of 1.3 µM (≈ 0.614 µg/mL).

Turning to `Cc1cc(CCCCCOc2c(Cl)cc(C3=NCCO3)cc2Br)on1`, the MIC turned out to be 0.04 µM (≈ 0.0171 µg/mL) with Enterovirus [3]; 0.61 µM (≈ 0.261 µg/mL) with Enterovirus [5]; 0.2 µM (≈ 0.0855 µg/mL) against Enterovirus [6]; 0.3 µM (≈ 0.128 µg/mL) in the experiment on Enterovirus [6] (Enterovirus, read-out: MIC); 0.09 µM (≈ 0.0385 µg/mL) in the experiment on Enterovirus [16]; 0.4 µM (≈ 0.171 µg/mL) in the experiment with Enterovirus [17] (Enterovirus, read-out: MIC). Also, the MIC with Enterovirus [23] was 0.02 µM (≈ 0.00855 µg/mL); in the experiment on Enterovirus [30] it was 0.6 µM (≈ 0.257 µg/mL); in the experiment on Enterovirus [26] (Enterovirus, read-out: MIC), 0.08 µM (≈ 0.0342 µg/mL); in the experiment with Enterovirus [28] it was 1.8 µM (≈ 0.77 µg/mL). This compound also registered an MIC80 against Enterovirus [15] of 0.5 µM (≈ 0.214 µg/mL).

`Cc1cc(CCCCCOc2c(C)cc(C3=NCCO3)cc2Cl)on1`: the MIC against Enterovirus [3] was 0.04 µM (≈ 0.0145 µg/mL); in the experiment on Enterovirus [5], 0.92 µM (≈ 0.334 µg/mL); in the experiment on Enterovirus [6] (Enterovirus, read-out: MIC), 0.2 µM (≈ 0.0726 µg/mL); against Enterovirus [31], 0.6 µM (≈ 0.218 µg/mL); with Enterovirus [11] it was 0.6 µM (≈ 0.218 µg/mL); with Enterovirus [11] (Enterovirus, read-out: MIC), 0.4 µM (≈ 0.145 µg/mL). The MIC with Enterovirus [32] amounted to 0.06 µM (≈ 0.0218 µg/mL); with Enterovirus [16], 0.7 µM (≈ 0.254 µg/mL); with Enterovirus [17] (Enterovirus, read-out: MIC), 0.6 µM (≈ 0.218 µg/mL); in the experiment on Enterovirus [30] it was 0.7 µM (≈ 0.254 µg/mL); in the experiment on Enterovirus [28], 1.9 µM (≈ 0.689 µg/mL). Besides, in the experiment on Enterovirus [15], the MIC80 is 0.9 µM (≈ 0.327 µg/mL).

Take `Cc1cc(CCCCCOc2c(Br)cc(C3=NCCO3)cc2[N+](=O)[O-])on1`: the MIC in the experiment with Enterovirus [3] is 0.1 µM (≈ 0.0438 µg/mL); in the experiment on Enterovirus [5], 1.16 µM (≈ 0.508 µg/mL); with Enterovirus [6] it was 0.6 µM (≈ 0.263 µg/mL); in the experiment on Enterovirus [6] (Enterovirus, read-out: MIC) it was 0.5 µM (≈ 0.219 µg/mL); with Enterovirus [11] (Enterovirus, read-out: MIC), 0.3 µM (≈ 0.131 µg/mL); in the experiment on Enterovirus [16], 0.2 µM (≈ 0.0877 µg/mL). The MIC in the experiment with Enterovirus [17] (Enterovirus, read-out: MIC) was found to be 0.5 µM (≈ 0.219 µg/mL); against Enterovirus [33], 0.03 µM (≈ 0.0131 µg/mL); in the experiment with Enterovirus [30], 1.2 µM (≈ 0.526 µg/mL); against Enterovirus [34], 0.7 µM (≈ 0.307 µg/mL); in the experiment with Enterovirus [26] (Enterovirus, read-out: MIC), 0.2 µM (≈ 0.0877 µg/mL); against Enterovirus [28], 1.6 µM (≈ 0.701 µg/mL). The compound also displayed an MIC80 with Enterovirus [15] of 0.7 µM (≈ 0.307 µg/mL).

For the compound `COc1cc(C2=NCCO2)cc(OC)c1OCCCCCc1cc(C)no1`, the MIC stood at 6.2 µM (≈ 2.32 µg/mL) against Enterovirus [3]; 9.9 µM (≈ 3.71 µg/mL) in the experiment on Enterovirus [5]; 13.4 µM (≈ 5.02 µg/mL) with Enterovirus [6] (Enterovirus, read-out: MIC); 0.6 µM (≈ 0.225 µg/mL) in the experiment on Enterovirus [17] (Enterovirus, read-out: MIC); 7.7 µM (≈ 2.88 µg/mL) in the experiment with Enterovirus [30]; 12.6 µM (≈ 4.72 µg/mL) in the experiment with Enterovirus [28]. In addition, the MIC in the experiment with Enterovirus [29] stood at 14.7 µM (≈ 5.5 µg/mL); in the experiment with Enterovirus [1] it was 16.7 µM (≈ 6.25 µg/mL); in the experiment on Enterovirus [1] (Enterovirus, read-out: MIC), 33.4 µM (≈ 12.5 µg/mL). In addition, the MIC80 against Enterovirus [15] amounted to 13.4 µM (≈ 5.02 µg/mL).
